According to ChEMBL document CHEMBL5244226, “Cyathane Diterpenes from Cultures of the Bird's Nest Fungus Cyathus hookeri and Their Neurotrophic and Anti-neuroinflammatory Activities” (J Nat Prod, 2019):
pIC50: −log10 of the molar value. Calls of active or inactive are those of the source. No cut-off for these calls is given here.

Key:
PC-12 [1] = assay: Neurotrophic activity in rat PC-12 cells assessed as induction of NGF-mediated neurite outgrowth at 10 uM measured after 48 hrs by microscopic analysis; type: functional, cell-based
Outline: (§1)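 PC-12 cells (rat) grown in DMEM with 10% heat-inactivated horse serum and 5% FBS at 37 °C, 5% CO2. Plated 1 × 10^4/well on poly-L-lysine for 24 h, then 14 h in low-serum medium (2% HS, 1% FBS). Treated 48 h with compound (DMSO) plus NGF 20 ng/mL; NGF alone as positive control. Triplicate wells, 10 random phase-contrast fields per well, ≥100 cells per field. Neurite-bearing cells counted as percentage of total.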

BV-2 = assay: Antineuroinflammatory activity in mouse BV-2 cells assessed as inhibition of LPS-induced NO production measured after 24 hrs by Griess reagent based assay; type: functional, cell-based; details: BV-2, 24 h
Outline: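 BV-2 murine microglia in DMEM with 10% heat-inactivated FBS, seeded 2 × 10^4/well and grown 24 h at 37 °C. Then co-treated 24 h with LPS (E. coli 0111:B4, 1 μg/mL) plus test agent in DMSO. Controls were DMSO+LPS and quercetin. Supernatant nitrite by Griess reaction, A540, against a sodium nitrite standard curve. IC50 is the concentration halving NO output.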

PC-12 [2] = assay: Cytotoxicity against rat PC-12 cells at 10 uM; type: toxicity, cell-based; details: pc-12, 10 µM
PC-12 [3] = assay: Neurotrophic activity in rat PC-12 cells assessed as induction of NGF-mediated neurite outgrowth by measuring neurite bearing cells at 10 uM measured after 48 hrs by microscopic analysis (reference value: 15.7 +/- 0.1%); type: functional; outline: as §1
PC-12 [4] = assay: Neurotrophic activity in rat PC-12 cells assessed as induction of NGF-mediated neurite outgrowth by measuring neurite bearing cells at 5 uM measured after 48 hrs by microscopic analysis (reference value: 15.7 +/- 0.1%); type: functional; outline: as §1

For CC(C)C1=C2[C@H]3C[C@H]4O[C@](O)([C@H](O)[C@H]4CO)[C@]3(C)CC[C@@]2(C)CC1, the Activity (PC-12 [1]) was “Active” and the pIC50 (BV-2) was < 4.30.
In the case of COC(OC)C1=C[C@H](O)[C@]2(C)CC[C@@]3(C)CCC(C(C)C)=C3[C@H]2C[C@H]1OC, the Activity (PC-12 [1]) was “Active” and the pIC50 (BV-2) was 4.43.
In the case of CC(C)C1=C2[C@H]3C[C@H]4O[C@](O)([C@H](O)[C@@H]4CO)[C@]3(C)CC[C@@]2(C)CC1, the Activity (PC-12 [1]) was “Active” and the pIC50 (BV-2) was < 4.30.
For CO[C@@H]1C(C=O)=CC[C@@H]2C3=C(C(C)C)CC[C@]3(C)CC[C@@]2(C)[C@H]1O, the pIC50 (BV-2) was 5.04 and the Activity (PC-12 [2]) was “Toxic”.
CC(C)C1=C2[C@H]3C[C@H]4O[C@](O)(C=C4COC(=O)C(C)O)[C@]3(C)CC[C@@]2(C)CC1 (some centres not stated) was tested, and the Activity (PC-12 [1]) was “Active”, the pIC50 (BV-2) was 4.56 and the Activity (PC-12 [3]) was 32%. It also gave an Activity (PC-12 [4]) of 28.1%.
CC1=CC(=O)[C@]2(C)CC[C@@]3(C)CCC(C(C)C)=C3[C@H]2CC1 was tested, and the Activity (PC-12 [1]) was “Active” and the pIC50 (BV-2) was 4.56.
With CO[C@H]1C(=O)[C@]2(C)CC[C@@]3(C)CCC(C(C)C)=C3[C@H]2CC=C1C=O the Activity (PC-12 [1]) was “Active” and the pIC50 (BV-2) was 4.71.
For CO[C@H]1C[C@@H]2C3=C(C(C)C)CC[C@]3(C)CC[C@@]2(C)[C@@H](O)C=C1C=O, the pIC50 (BV-2) was 5.16 and the Activity (PC-12 [2]) was “Toxic”.
With CC(C)C1=C2[C@H]3C[C@@H](O)C(CO)=C[C@H](O)[C@]3(C)CC[C@@]2(C)CC1 the Activity (PC-12 [1]) was “Active” and the pIC50 (BV-2) was 4.66.
In the case of CC(C)C1=C2[C@H]3C[C@H]4O[C@](O)([C@H](O)[C@@H]4C4O[C@@H](C)[C@@H](C)O4)[C@]3(C)CC[C@@]2(C)CC1 (some centres not stated), the Activity (PC-12 [1]) was “Active” and the pIC50 (BV-2) was 4.81.
With CC(C)C1=C2[C@H]3C[C@H]4O[C@](O)(C=C4C(=O)O)[C@]3(C)CC[C@@]2(C)CC1 the Activity (PC-12 [1]) was “Active” and the pIC50 (BV-2) was < 4.30.
CC(C)[C@]12CC[C@]3(C)CC[C@@]4(C)C(=O)C=C(CO)[C@H](O)C[C@@H]4[C@@]31O2 was tested, and the Activity (PC-12 [1]) was “Active” and the pIC50 (BV-2) was < 4.30.
With CC(C)C1=C2[C@H]3C[C@H]4O[C@](O)(C=C4C4O[C@@H](C)[C@@H](C)O4)[C@]3(C)CC[C@@]2(C)CC1 (some centres not stated) the Activity (PC-12 [1]) was “Active” and the pIC50 (BV-2) was 4.92.
For CC(C)C1=C2[C@H]3CC=C(C=O)CC(=O)[C@]3(C)CC[C@@]2(C)CC1, the Activity (PC-12 [1]) was “Active” and the pIC50 (BV-2) was 4.96.
For CC1=C[C@H](O)[C@]2(C)CC[C@@]3(C)CCC(C(C)C)=C3[C@H]2CC1, the Activity (PC-12 [1]) was “Active” and the pIC50 (BV-2) was 4.48.
